Paper PMC12949657 (Journal of medicinal chemistry, 2024)
In brackets after ≈: the same amount, converted by molar mass.

Legend:
[1] = Mouse plasma protein binding; format: in vitro ADME
CYP2C9 = CYP2C9 (Homo sapiens, UniProt P11712); experiment: Human cytochrome P450 inhibition assay, 2C9; format: in vitro ADME; settings: human liver microsomes, 0 – 50 μM
Pseudomonas aeruginosa = experiment: MIC assay, P. aeruginosa; format: cell-based
Acinetobacter baumannii = experiment: MIC assay, A. baumannii; format: cell-based
Klebsiella pneumoniae = experiment: MIC assay, K. pneumoniae; format: cell-based
E. faecium NCTC 7171 [2] = experiment: Minimum bactericidal concentration; format: cell-based; settings: Enterococcus faecium, NCTC7171, read-out: minimal bactericidal concentration (MBC)
Outline: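 MBC was taken from the broth microdilution MIC plate. Mid-log E. faecium (OD600 0.2–0.3) was diluted 1:1000 into cation-adjusted Mueller-Hinton II broth with 1% IsoVitaleX, with test compound typically at 200–0.1 μg/mL, and incubated overnight at 37 °C. Wells were mixed, serially diluted 10-fold in DPBS and plated on Mueller-Hinton plus 1% IsoVitaleX agar. Colonies were counted after 2 d at 37 °C.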

CYP2D6 = CYP2D6 (Homo sapiens, UniProt P10635); experiment: Human cytochrome P450 inhibition assay, 2D6; format: in vitro ADME; settings: human liver microsomes, 0 – 50 μM
Chain of CYP2D6 (P10635 whole entry): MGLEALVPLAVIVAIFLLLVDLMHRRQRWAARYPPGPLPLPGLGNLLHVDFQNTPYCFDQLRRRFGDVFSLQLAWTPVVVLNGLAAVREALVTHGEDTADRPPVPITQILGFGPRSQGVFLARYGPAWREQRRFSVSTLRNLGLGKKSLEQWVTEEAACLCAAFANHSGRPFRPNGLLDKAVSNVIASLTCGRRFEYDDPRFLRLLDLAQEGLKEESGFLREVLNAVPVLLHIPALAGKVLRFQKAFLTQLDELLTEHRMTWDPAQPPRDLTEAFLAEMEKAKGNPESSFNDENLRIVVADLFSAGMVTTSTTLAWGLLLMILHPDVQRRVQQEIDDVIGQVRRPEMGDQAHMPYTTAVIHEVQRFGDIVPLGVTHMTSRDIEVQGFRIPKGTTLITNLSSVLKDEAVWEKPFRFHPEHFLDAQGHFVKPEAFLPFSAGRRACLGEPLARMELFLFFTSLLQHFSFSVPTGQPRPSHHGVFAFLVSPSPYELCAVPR

E. faecium NCTC 7171 [3] = experiment: Griess assay for intrabacterial NO release; format: cell-based, Enterococcus faecium; settings: 100 μM, 24 h and 48 h
Outline: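 E. faecium NCTC 7171 was started from a single colony in Mueller-Hinton medium and grown to OD600 0.4. The culture was split into untreated, test compound (100 μM) and DEA-NONOate (100 μM) batches. At 24 h and 48 h, samples were centrifuged and supernatants mixed with fresh Griess reagent for 30 min at rt. A548 was read, and nitrite was estimated against sodium nitrite standards (50–0.78 μM, 2-fold, in Mueller-Hinton).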

E. faecium EN 2966 = experiment: MIC assay, vancomycin-resistant E. faecium EN 2966; format: cell-based, Enterococcus faecium
[4] = Mouse dose tolerability/proportionality study; format: in vivo
CYP3A4 = CYP3A4 (Homo sapiens, UniProt P08684); experiment: Human cytochrome P450 inhibition assay, 3A4; format: in vitro ADME; settings: human liver microsomes, 0 – 50 μM
Chain of CYP3A4 (P08684 whole entry): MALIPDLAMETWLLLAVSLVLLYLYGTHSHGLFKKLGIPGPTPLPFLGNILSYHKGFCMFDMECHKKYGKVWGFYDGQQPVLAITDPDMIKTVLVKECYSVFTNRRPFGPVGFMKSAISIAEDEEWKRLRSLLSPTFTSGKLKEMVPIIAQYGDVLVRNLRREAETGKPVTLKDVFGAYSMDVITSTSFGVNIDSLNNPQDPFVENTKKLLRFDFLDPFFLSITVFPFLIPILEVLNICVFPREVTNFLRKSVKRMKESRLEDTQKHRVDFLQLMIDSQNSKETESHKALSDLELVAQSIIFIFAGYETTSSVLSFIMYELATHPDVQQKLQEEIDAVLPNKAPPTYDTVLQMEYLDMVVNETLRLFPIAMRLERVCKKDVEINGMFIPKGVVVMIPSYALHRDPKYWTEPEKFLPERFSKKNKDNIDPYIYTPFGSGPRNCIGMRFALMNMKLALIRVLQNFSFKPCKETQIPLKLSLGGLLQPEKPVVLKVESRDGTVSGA

CYP1A2 = target: T1, CYP1A2 (Homo sapiens, UniProt P05177); experiment: Human cytochrome P450 inhibition assay, 1A2; format: in vitro ADME; settings: human liver microsomes, 0 – 50 μM
T1 sequence (P05177 1-516): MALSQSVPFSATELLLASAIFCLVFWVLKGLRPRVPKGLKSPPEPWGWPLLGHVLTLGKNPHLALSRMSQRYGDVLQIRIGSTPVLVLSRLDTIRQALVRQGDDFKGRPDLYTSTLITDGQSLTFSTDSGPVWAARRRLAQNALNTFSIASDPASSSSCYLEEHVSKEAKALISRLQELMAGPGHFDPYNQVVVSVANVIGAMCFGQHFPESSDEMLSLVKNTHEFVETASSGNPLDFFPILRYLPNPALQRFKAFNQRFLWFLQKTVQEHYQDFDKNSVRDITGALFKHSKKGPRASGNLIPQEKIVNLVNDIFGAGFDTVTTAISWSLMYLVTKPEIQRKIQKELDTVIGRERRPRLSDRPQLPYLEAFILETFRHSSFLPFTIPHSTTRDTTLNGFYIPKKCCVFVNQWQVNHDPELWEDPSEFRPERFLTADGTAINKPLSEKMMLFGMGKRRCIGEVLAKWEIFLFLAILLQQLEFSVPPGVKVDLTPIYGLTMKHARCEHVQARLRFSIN

[5] = system: Enterococcus faecium NCTC 7171 (ATCC 19434); experiment: Antibacterial growth inhibition; format: cell-based; settings: ATCC19434|NCTC7171, read-out: E. faecium MIC
CYP2C19 = CYP2C19 (Homo sapiens, UniProt P33261); experiment: Human cytochrome P450 inhibition assay, 2C19; format: in vitro ADME; settings: human liver microsomes, 0 – 50 μM
Chain of CYP2C19 (P33261 whole entry): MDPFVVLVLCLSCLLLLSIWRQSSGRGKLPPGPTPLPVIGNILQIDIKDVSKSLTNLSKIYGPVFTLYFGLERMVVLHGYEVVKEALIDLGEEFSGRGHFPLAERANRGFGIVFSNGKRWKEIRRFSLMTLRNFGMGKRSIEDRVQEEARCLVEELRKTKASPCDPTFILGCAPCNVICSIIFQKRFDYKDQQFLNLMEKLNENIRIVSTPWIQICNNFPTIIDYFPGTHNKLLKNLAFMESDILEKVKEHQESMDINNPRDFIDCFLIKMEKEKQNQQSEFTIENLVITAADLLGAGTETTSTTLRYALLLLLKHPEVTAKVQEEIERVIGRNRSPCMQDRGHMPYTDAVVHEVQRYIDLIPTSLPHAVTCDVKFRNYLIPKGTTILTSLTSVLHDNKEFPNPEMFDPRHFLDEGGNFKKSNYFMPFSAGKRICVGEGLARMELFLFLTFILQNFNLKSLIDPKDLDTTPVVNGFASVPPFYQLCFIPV

Staphylococcus aureus = experiment: MIC assay, S. aureus; format: cell-based
[6] = Human plasma protein binding; format: in vitro ADME
E. faecium = settings: cited from earlier work
[7] = Mouse snapshot 5 h PK study; format: in vivo; settings: female, CD-1, mouse, plasma, po, 25 mg/kg
Outline: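 Two female CD-1 mice received a single oral 25 mg/kg dose in 5% DMA/60% PEG300/35% D5W. Blood was collected into K2EDTA pre-dose and at 0.5, 1, 3 and 5 h, kept on ice, and spun to plasma stored at −80 °C. Quantitation was by LC-MS/MS against plasma standard curves (1/x² weighting) after acetonitrile/methanol precipitation with verapamil internal standard. AUC was calculated by trapezoidal integration.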

Chain of CYP2C9 (P11712 whole entry): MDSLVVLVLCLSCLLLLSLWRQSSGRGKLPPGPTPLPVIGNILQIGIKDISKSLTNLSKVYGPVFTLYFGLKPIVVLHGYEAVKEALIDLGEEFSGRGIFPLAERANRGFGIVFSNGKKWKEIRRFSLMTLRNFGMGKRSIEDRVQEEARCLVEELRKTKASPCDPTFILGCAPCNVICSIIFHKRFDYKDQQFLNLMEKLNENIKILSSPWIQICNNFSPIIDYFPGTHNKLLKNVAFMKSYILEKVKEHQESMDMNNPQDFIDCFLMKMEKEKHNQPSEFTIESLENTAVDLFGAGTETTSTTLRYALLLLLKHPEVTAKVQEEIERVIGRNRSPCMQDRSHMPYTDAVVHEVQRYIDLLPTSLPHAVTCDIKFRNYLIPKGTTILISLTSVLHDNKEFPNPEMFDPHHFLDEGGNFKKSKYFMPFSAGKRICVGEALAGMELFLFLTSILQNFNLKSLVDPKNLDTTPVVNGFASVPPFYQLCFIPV

Structure (SMILES): O=C(NNC(=O)c1sc2cc(Cl)ccc2c1Cl)c1ccc([N+](=O)[O-])o1 [JSF-3269]
- binding to mouse plasma [1]: 99.99%
- inhibition of human cytochrome P450 2C9 (CYP2C9): not a significant inhibitor
- MIC (Pseudomonas aeruginosa): > 120 µM
- MIC (Acinetobacter baumannii): > 120 µM
- MIC (Klebsiella pneumoniae): > 120 µM
- MBC (E. faecium NCTC 7171 [2]): 7.7 to 15 µM (≈ 3.08 to 6 µg/mL)
- inhibition of human cytochrome P450 2D6 (CYP2D6): not a significant inhibitor
- intracellular release of NO• (nitrite in supernatant) (E. faecium NCTC 7171 [3]): no evidence was found to support the intracellular release of NO•
- MIC (E. faecium EN 2966): the same MIC as versus the NCTC 7171 strain
- exposure (AUC0-24h) dose proportionality ([4]; mice, 50, 150 and 300 mg/kg po): appeared to plateau between 150 and 300 mg/kg
- dose tolerability ([4]; mice, doses up to the highest level tested of 300 mg/kg po): tolerated
- inhibition of human cytochrome P450 3A4 (CYP3A4): not a significant inhibitor
- inhibition of human cytochrome P450 1A2 (CYP1A2): not a significant inhibitor
- MIC [5]: 1.9 to 3.8 µM (≈ 0.76 to 1.52 µg/mL)
- inhibition of human cytochrome P450 2C19 (CYP2C19): not a significant inhibitor
- MIC (Staphylococcus aureus): 16 µM (≈ 6.4 µg/mL)
- binding to human plasma [6]: 99.3%

Structure (SMILES): O=C1CN(/N=C/c2ccc([N+](=O)[O-])o2)C(=O)N1 [nitrofurantoin]
- in vitro efficacy versus E. faecium (E. faecium): limited in vitro efficacy

Structure (SMILES): O=C(NNC(=O)c1cc2cc(C(F)(F)F)cc(Cl)c2s1)c1ccc([N+](=O)[O-])o1 [Compound 25]
- AUC(0-t) [7]: 111000 ng·h/mL

Structure (SMILES): O=C(NNC(=O)c1cc2ccccc2s1)c1ccc([N+](=O)[O-])o1 [JSF-2827, N'-(benzo[b]thiophene-2-carbonyl)-5-nitrofuran-2-carbohydrazide]
- MIC [5]: 0.75 µM (≈ 0.248 µg/mL)

Structure (SMILES): O=C(NNC(=O)c1cc2cc(Cl)cc(Cl)c2s1)c1ccc([N+](=O)[O-])o1 [Compound 22]
- AUC(0-t) [7]: 43800 ng·h/mL
